Rows were chosen to be rich in hits. Some 6.5% of all compounds tested hit in one or more screens of this group.
Ecoli WT expand: growth inhibitors of wild-type E. coli, primary screen, strain BW25113, expanded library, OD600; OD600 absorbance; growth inhibition, % at 100 µM; actives 0.15% (n = 98,000);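 active = growth inhibition above about 50% at one test dose, limit read from the data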;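 also: growth measured after 20 h incubation at 37 °C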
Candida biofilm: clotrimazole potentiators killing Candida biofilms, primary screen, with clotrimazole, Alamar Blue | AID 834, 2007 | inhibition, % at 6 µM | C. albicans biofilm + clotrimazole | actives 0.14% (n = 85,000);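 active = inhibition above 20%; inactive = inhibition below 20%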;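 also: preformed 24 hr biofilms exposed to compound for 48 hr; 0% = biofilm without compound and 100% = blank killed by clotrimazole plus chlorhexidine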
PostGolgi yeast: phenotypic screen on post-Golgi transport, primary screen | post-Golgi transport phenotypic cell assay | actives 0.9% (n = 98,000) | inhibition, % at 10 µM;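 also: yeast cells grown in 1536-well plates; yeast grown about 18 h at 30C before absorbance read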
PostGolgi ctrl: growth inhibition of yeast control strain, primary screen, counter-screen for post-Golgi transport modulator project; inhibition, % at 10 µM; actives 5% (n = 98,000); AID 738, 2007; efflux-deficient yeast background strain, growth absorbance A615, 16 h
Ecoli tolC: growth inhibitors of E. coli tolC mutant, primary screen, strain BW25113 ΔtolC::kan, 384-well | OD615 | growth inhibition, % at 10 µM (by protocol) | actives 2.2% (n = 65,000) | AID 573, 2007;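 active = growth inhibition at or above a cutoff equal to the mean over every tested compound plus 3 SD, cut at about 60% in these data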;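 also: growth measured after 20 h incubation at 37 °C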
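test system = E. coli BW25113 ΔtolC::kan bacteria | medium = LB with kanamycin 50 µg/mL | signal = OD at 615 nm | schedule = 37 °C, 20 h exposure | evaluation = % inhibition of E. coli growth | compound dosing = one dose of 10 µM final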
PTK2B oligo ant: antagonists of Pyk2 self-association, primary screen, Q293 cells, FERM NanoBiT luminescence, HTS; Protein-tyrosine kinase 2-beta (Homo sapiens), Q14289; active compounds read low; z-score (the deposit names both 25 µM and 10 µM); actives 0.83% (n = 99,000);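 active = Z-score of -3 or lower, scaled per plate to the spread of control and sample wells; inactive = z-score above -3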;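 also: negative z-score means lost luminescence so less FERM oligomerization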
Target sequence (Q14289 whole entry, looked up): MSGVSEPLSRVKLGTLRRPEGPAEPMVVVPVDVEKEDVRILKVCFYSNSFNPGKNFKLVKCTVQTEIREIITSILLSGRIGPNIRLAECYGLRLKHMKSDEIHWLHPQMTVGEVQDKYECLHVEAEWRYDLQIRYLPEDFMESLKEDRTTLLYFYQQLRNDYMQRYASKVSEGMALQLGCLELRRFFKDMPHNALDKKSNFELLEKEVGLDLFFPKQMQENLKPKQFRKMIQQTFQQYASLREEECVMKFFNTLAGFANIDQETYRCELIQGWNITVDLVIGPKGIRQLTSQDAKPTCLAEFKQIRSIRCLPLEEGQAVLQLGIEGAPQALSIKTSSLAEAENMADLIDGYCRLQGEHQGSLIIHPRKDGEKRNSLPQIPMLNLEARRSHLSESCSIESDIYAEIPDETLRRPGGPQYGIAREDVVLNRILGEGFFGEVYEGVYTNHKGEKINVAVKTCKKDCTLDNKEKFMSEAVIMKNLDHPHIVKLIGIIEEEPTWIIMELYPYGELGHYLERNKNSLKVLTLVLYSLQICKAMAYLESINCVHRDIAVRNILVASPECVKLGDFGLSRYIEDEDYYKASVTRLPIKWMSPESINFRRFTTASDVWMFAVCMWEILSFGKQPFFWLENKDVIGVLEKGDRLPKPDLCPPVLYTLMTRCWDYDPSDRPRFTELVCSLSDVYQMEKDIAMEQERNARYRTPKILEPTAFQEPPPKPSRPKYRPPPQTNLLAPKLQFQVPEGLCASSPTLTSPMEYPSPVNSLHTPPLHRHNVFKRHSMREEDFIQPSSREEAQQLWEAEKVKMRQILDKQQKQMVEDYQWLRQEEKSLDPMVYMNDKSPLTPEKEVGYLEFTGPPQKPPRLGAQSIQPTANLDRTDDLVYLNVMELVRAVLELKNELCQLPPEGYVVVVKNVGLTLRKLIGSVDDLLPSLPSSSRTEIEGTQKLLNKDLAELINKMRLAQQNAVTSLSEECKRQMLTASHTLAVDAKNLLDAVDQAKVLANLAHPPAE
An asterisk follows results filed as active. Rule as the data show it, unless noted: active = inhibition above about 30%; inactive = the rest.

How did OC(COCc1ccc(Cl)cc1)CN1CC=C(c2ccccc2)CC1 (configuration not stated) do in these assays?
Ecoli WT expand: 24; Candida biofilm: 4; PostGolgi yeast: 63*; PostGolgi ctrl: 15; Ecoli tolC: -2; PTK2B oligo ant: -0.01

Results for O=C(CNC(=O)c1ccccc1)Nc1ccc(Br)cc1C(=O)c1ccccc1 ?
Ecoli WT expand: 1; PostGolgi yeast: -5; PostGolgi ctrl: 31*; PTK2B oligo ant: -0.62

Results for CC(C)Cc1[nH]c(=O)c(C#N)c2c1CCC2 ?
Ecoli WT expand: 1; Candida biofilm: 1; PostGolgi yeast: 35*; PostGolgi ctrl: -4; Ecoli tolC: 13; PTK2B oligo ant: 0.6

What do the screens show for `COc1ccc(N=C(C)c2c(O)n(C3CCCCC3)c(=O)[nH]c2=O)c(OC)c1`?
Ecoli WT expand: -9; Candida biofilm: 2; PostGolgi yeast: 4; PostGolgi ctrl: 9; Ecoli tolC: -20; PTK2B oligo ant: -3.4*

What do the screens show for `Cc1nn(C)c(C)c1P(=S)(c1c(C)nn(C)c1C)N(C)C`?
Ecoli WT expand: -1; Candida biofilm: 8; PostGolgi yeast: 10; PostGolgi ctrl: 40*; Ecoli tolC: -14; PTK2B oligo ant: 0.04

Results for O=c1[nH]c(=S)n(Cc2ccc(F)cc2)c(O)c1C=NCc1cccnc1 ?
Ecoli WT expand: -3; Candida biofilm: -5; PostGolgi yeast: 0; PostGolgi ctrl: 10; PTK2B oligo ant: 0.37

What do the screens show for `CCOc1cc(/C=C2/C(=O)NC(=O)N(c3ccc(CC)cc3)C2=O)ccc1OC(=O)c1cccs1`?
Ecoli WT expand: 2; PostGolgi yeast: 3; PostGolgi ctrl: -1; PTK2B oligo ant: 1.7

How did COc1ccccc1/C=N/N=C(/N)N[N+](=O)[O-] do in these assays?
Ecoli WT expand: 6; Candida biofilm: 44*; PostGolgi yeast: -8; PostGolgi ctrl: 5; PTK2B oligo ant: 0.54

What do the screens show for `N/C(=N\N=C\c1ccc(O)cc1O)N[N+](=O)[O-]`?
Ecoli WT expand: -6; Candida biofilm: 1; PostGolgi yeast: 24; PostGolgi ctrl: -1; PTK2B oligo ant: -0.59

Results for N[C@@H](Cc1c[nH]c2ccccc12)c1nnc(SCc2ccc(Cl)cc2)o1 ?
Ecoli WT expand: 21; Candida biofilm: 4; PostGolgi yeast: 47*; PostGolgi ctrl: -1; Ecoli tolC: 31; PTK2B oligo ant: 0.66

What do the screens show for `CCOP(=O)(OCC)C(NC(=O)c1ccccc1Cl)=C(Cl)Cl`?
Ecoli WT expand: -8; PostGolgi yeast: -6; PostGolgi ctrl: -1; PTK2B oligo ant: 0.18

How did CCC(C)N1C(=O)NC(=O)C2(Cc3c(ccc4ccccc34)N(C)C2)C1=O (configuration not stated) do in these assays?
Ecoli WT expand: 3; Candida biofilm: -2; PostGolgi yeast: 3; PostGolgi ctrl: 33*; Ecoli tolC: 50; PTK2B oligo ant: -1.1

What do the screens show for `O=C(CN1CCCCC1)NCC(=O)Nc1ccc(Br)cc1C(=O)c1ccccc1`?
Ecoli WT expand: 10; PostGolgi yeast: -3; PostGolgi ctrl: 14; PTK2B oligo ant: 0.39

Results for CCn1nc(-c2cccs2)nc2c(=O)n(C)c(=O)nc1-2 ?
Ecoli WT expand: 26; PostGolgi yeast: 105*; PostGolgi ctrl: 100*; Ecoli tolC: 97*; PTK2B oligo ant: -3.3*

How did N#CCCn1cc(C(=O)Nc2ccccc2Cl)c(-c2ccc([N+](=O)[O-])cc2)n1 do in these assays?
PTK2B oligo ant: -0.34

What do the screens show for `CCOC(=O)c1c(-n2c(C)cc(C=C3C(=O)NC(=S)NC3=O)c2C)sc2c1CCCC2`?
Ecoli WT expand: -16; PostGolgi yeast: 97*; PostGolgi ctrl: 42*; PTK2B oligo ant: -1

Results for O=C(CCN1CCOCC1)NCC(=O)Nc1ccc(Br)cc1C(=O)c1ccccc1 ?
Ecoli WT expand: 3; Candida biofilm: -2; PostGolgi yeast: -3; PostGolgi ctrl: -5; Ecoli tolC: 3; PTK2B oligo ant: -0.1

How did CN(C)c1ccc(CN2CC=C(c3ccc(F)cc3)CC2)cc1 do in these assays?
Ecoli WT expand: 18; Candida biofilm: 10; PostGolgi yeast: 5; PostGolgi ctrl: 1; Ecoli tolC: 11; PTK2B oligo ant: 0.82

What do the screens show for `Cc1nc2c(c(C)nn2-c2ccccc2)c(C)c1CCC(=O)N1CCC2(CC1)OCCO2`?
Ecoli WT expand: 0; Candida biofilm: 4; PostGolgi yeast: 8; PostGolgi ctrl: 34*; Ecoli tolC: 3; PTK2B oligo ant: -0.29

How did COc1ccc2c(c1)CC1(CN2C)C(=O)NC(=O)N(CCc2ccccc2)C1=O (configuration not stated) do in these assays?
Ecoli WT expand: 8; Candida biofilm: 3; PostGolgi yeast: 1; PostGolgi ctrl: -12; Ecoli tolC: -7; PTK2B oligo ant: 0.93

What do the screens show for `CCOP(=O)(C(NC(=O)c1ccccc1Cl)=C(Cl)Cl)c1ccccc1` (configuration not stated)?
Ecoli WT expand: 7; Candida biofilm: 69*; PostGolgi yeast: -9; PostGolgi ctrl: -1; PTK2B oligo ant: 0.08

Results for CCC12C=CCN3CCC4(c5cc(Br)c(OC)cc5N(C)C4C(O)(C(=O)OC)C1OC(C)=O)C32 (configuration not stated) ?
Ecoli WT expand: 10; PostGolgi yeast: 10; PostGolgi ctrl: -3; PTK2B oligo ant: 0.1

What do the screens show for `CCCCCCOc1ccc(CN2CCN(CC)CC2)cc1`?
Ecoli WT expand: 13; Candida biofilm: 1; PostGolgi yeast: 13; PostGolgi ctrl: 11; PTK2B oligo ant: 0.54

Results for CC(=O)OC1(c2ccccc2)CCN(C)C(C)C1C (configuration not stated) ?
Candida biofilm: 11; PTK2B oligo ant: 0.02

What do the screens show for `Cc1cccn2c(=O)c3c(nc12)N1CCC(Cc2ccccc2)CC1C1(C3)C(=O)N(C)C(=O)N(C)C1=O` (configuration not stated)?
Ecoli WT expand: -2; Candida biofilm: 1; PostGolgi yeast: -4; PostGolgi ctrl: 23; Ecoli tolC: 67*; PTK2B oligo ant: -0.77

Results for NCC1(CC(=O)O)CCCCC1 ?
Candida biofilm: 3; Ecoli tolC: 4

How did CCCCN1C(=O)NC(=O)C2(Cc3ccccc3N3CCOCC32)C1=O (configuration not stated) do in these assays?
Ecoli WT expand: 4; Candida biofilm: 3; PostGolgi yeast: -8; PostGolgi ctrl: -6; Ecoli tolC: -3; PTK2B oligo ant: -0.4

How did COc1ccccc1N1CCN(Cc2ccccc2F)CC1 do in these assays?
Ecoli WT expand: 5; Candida biofilm: 9; PostGolgi yeast: 36*; PostGolgi ctrl: -1; Ecoli tolC: -19; PTK2B oligo ant: -0.21

Results for O=C(CNC(=O)OCc1ccccc1)Nc1ccc(Br)cc1C(=O)c1ccccc1 ?
Ecoli WT expand: -8; PostGolgi yeast: -3; PostGolgi ctrl: 37*; PTK2B oligo ant: -0.19
